# Test results: ChEMBL document CHEMBL3351648, “Synthesis and pharmacological evaluation of 6-aminonicotinic acid analogues as novel GABA(A) receptor agonists” (Eur J Med Chem, 2014); call rule not given here
# Columns and labels:
# [1] = molecular target: GABA-A receptor; anion channel; test: Displacement of [3H]muscimol from GABAA receptor in SPRD rat brain synaptic membranes by scintillation counting method; assay type: cell membranes
# Procedure, shortened: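 Rat synaptic membranes were thawed, homogenized in ice-cold 50 mM Tris-HCl pH 7.4, and spun at 48,000g for 10 min at 4 °C, with the wash repeated four times. Incubation was with 5 nM [3H]muscimol (final) and varying test concentrations for 60 min at 0 °C, then GF/C filtration and scintillation counting.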
# [2] = molecular target: T1, GABA-A receptor; alpha-1/beta-2/gamma-2 (Homo sapiens, UniProt P14867+P18507+P47870); test: (§1) Agonist activity at human GABAAalpha1beta2gamma2S receptor expressed in tsA-201cells by FLIPR membrane potential blue assay
# T1 sequence (P14867 whole entry): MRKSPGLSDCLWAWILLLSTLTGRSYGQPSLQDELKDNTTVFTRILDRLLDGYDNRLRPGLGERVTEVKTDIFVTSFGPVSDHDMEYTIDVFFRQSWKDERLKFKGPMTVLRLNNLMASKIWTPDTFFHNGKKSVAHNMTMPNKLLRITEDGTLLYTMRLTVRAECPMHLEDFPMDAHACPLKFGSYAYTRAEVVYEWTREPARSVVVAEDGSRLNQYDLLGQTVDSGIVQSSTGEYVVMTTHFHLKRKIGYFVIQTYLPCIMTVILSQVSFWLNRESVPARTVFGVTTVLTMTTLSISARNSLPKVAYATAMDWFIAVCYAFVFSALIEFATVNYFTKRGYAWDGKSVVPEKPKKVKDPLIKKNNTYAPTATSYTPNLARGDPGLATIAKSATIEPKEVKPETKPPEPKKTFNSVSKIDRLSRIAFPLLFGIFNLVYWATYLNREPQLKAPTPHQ
# T1 sequence (P47870 whole entry): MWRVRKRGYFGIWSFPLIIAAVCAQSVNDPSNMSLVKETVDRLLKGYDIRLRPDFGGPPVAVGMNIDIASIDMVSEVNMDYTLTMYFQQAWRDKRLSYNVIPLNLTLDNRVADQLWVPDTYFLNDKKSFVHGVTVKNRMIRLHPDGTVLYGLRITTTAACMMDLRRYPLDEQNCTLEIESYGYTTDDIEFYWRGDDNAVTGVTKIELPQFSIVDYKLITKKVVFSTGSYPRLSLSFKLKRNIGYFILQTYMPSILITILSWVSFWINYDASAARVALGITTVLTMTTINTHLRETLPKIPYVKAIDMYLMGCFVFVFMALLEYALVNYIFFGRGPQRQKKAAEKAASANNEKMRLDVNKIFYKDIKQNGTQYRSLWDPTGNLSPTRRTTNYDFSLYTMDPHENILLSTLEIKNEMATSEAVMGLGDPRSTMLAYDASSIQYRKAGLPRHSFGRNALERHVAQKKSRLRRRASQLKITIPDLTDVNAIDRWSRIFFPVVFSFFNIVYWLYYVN
# T1 sequence (P18507 whole entry): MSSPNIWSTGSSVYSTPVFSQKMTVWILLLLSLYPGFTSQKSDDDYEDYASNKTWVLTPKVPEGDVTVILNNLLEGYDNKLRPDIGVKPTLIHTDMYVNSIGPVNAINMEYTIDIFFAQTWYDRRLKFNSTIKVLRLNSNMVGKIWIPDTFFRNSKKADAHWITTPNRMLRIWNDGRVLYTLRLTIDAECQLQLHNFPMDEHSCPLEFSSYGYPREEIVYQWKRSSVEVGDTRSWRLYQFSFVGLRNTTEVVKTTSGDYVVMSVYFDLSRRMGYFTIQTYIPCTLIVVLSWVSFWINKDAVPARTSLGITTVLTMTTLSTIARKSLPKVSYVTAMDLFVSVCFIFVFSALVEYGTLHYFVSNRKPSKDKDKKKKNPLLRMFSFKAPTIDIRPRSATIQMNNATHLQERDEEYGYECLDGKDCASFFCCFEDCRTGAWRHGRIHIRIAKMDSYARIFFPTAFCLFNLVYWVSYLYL
# Procedure, shortened: (§2)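 tsA201 cells (8×10^5 per 6 cm dish) were transfected with α1, α2, α3 or α5 plus β2 and γ2S cDNAs (1:1:3), or with ρ1 alone. Next day cells were replated into poly-D-lysine 96-well plates. After 16–24 h they were washed with Krebs buffer pH 7.4, given membrane-potential dye, held 30 min at 37 °C, and read at 560 nm emission. Concentration-response curves used ΔFU before versus after agonist; duplicates were run ≥3 times.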
# [3] = molecular target: T2, GABA-A receptor; alpha-1/beta-2/gamma-2 (Homo sapiens, UniProt P14867+P47870+P18507); test: as §1; conditions: tsa-201; procedure, shortened: as §2
# T2 sequence (P14867 whole entry): T1 sequence (P14867 whole entry)
# T2 sequence (P47870 whole entry): T1 sequence (P47870 whole entry)
# T2 sequence (P18507 whole entry): T1 sequence (P18507 whole entry)
# [4] = molecular target: T3, Gamma-aminobutyric acid receptor subunit rho-1 (Homo sapiens, UniProt P24046); test: Agonist activity at human GABAA rho1 expressed in tsA-201cells by FLIPR membrane potential blue assay; procedure, shortened: as §2
# T3 sequence (P24046 whole entry): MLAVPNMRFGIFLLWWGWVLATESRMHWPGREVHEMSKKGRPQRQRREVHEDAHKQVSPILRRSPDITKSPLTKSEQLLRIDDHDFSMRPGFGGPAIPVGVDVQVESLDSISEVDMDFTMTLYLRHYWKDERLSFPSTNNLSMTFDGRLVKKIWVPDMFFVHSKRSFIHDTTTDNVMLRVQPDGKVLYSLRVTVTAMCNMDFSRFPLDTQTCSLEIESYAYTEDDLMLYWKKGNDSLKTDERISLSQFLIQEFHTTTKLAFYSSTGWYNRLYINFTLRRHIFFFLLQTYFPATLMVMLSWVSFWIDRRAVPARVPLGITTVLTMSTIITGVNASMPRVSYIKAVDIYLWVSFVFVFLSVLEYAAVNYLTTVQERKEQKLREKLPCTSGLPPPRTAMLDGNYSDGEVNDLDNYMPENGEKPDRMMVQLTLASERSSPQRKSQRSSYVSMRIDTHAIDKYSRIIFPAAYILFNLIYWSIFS
# [5] = molecular target: T4, GABA A receptor alpha-2/beta-2/gamma-2 (Homo sapiens, UniProt P18507+P47869+P47870); test: Agonist activity at human GABAAalpha2beta2gamma2S receptor expressed in tsA-201cells by FLIPR membrane potential blue assay; procedure, shortened: as §2
# T4 sequence (P47870 whole entry): T1 sequence (P47870 whole entry)
# T4 sequence (P18507 whole entry): T1 sequence (P18507 whole entry)
# T4 sequence (P47869 whole entry): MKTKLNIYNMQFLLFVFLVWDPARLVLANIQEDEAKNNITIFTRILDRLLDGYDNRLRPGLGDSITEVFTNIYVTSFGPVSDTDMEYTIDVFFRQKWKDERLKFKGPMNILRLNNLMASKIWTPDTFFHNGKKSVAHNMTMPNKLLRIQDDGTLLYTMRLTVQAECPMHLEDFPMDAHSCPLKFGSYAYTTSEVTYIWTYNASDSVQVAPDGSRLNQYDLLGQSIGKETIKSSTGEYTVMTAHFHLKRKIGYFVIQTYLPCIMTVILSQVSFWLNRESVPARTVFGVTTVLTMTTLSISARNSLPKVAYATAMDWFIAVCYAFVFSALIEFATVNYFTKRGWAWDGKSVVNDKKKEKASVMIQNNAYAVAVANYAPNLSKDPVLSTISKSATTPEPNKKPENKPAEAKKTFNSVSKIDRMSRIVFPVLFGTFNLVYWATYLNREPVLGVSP
# [6] = molecular target: GABA A receptor alpha-2/beta-2/gamma-2 (Homo sapiens) (UniProt P47870+P18507+P47869); test: Agonist activity at human GABAAalpha2beta2gamma2S receptor expressed in tsA-201cells by FLIPR membrane potential blue assay relative to GABA
# [7] = molecular target: T5, GABA A receptor alpha-3/beta-2/gamma-2 (Homo sapiens, UniProt P18507+P34903+P47870); test: Agonist activity at human GABAAalpha3beta2gamma2S receptor expressed in tsA-201cells by FLIPR membrane potential blue assay; procedure, shortened: as §2
# T5 sequence (P47870 whole entry): T1 sequence (P47870 whole entry)
# T5 sequence (P18507 whole entry): T1 sequence (P18507 whole entry)
# T5 sequence (P34903 whole entry): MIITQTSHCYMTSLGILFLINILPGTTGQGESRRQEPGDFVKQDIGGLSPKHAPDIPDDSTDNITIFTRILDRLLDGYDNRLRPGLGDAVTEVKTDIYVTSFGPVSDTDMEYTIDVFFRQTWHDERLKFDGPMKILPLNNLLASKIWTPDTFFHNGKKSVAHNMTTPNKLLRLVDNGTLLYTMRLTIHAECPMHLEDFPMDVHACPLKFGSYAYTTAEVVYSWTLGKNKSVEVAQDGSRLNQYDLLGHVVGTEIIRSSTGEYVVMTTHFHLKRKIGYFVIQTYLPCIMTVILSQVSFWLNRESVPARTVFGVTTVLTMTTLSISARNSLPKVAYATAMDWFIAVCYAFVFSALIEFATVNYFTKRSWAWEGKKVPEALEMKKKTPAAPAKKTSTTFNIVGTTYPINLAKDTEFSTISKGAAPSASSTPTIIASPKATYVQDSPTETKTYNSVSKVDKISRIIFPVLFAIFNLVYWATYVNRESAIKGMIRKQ
# [8] = molecular target: GABA A receptor alpha-3/beta-2/gamma-2 (Homo sapiens) (UniProt P47870+P18507+P34903); test: Agonist activity at human GABAAalpha3beta2gamma2S receptor expressed in tsA-201cells by FLIPR membrane potential blue assay relative to GABA
# [9] = Agonist activity at human GABAAalpha5beta2gamma2S receptor expressed in tsA-201cells by FLIPR membrane potential blue assay; assay type: cell membranes
# tsA-201 = test: Agonist activity at human GABAAalpha5beta2gamma2S receptor expressed in tsA-201cells by FLIPR membrane potential blue assay relative to GABA
# [10] = molecular target: T3, Gamma-aminobutyric acid receptor subunit rho-1; test: Agonist activity at human GABAA rho1 expressed in tsA-201cells by FLIPR membrane potential blue assay relative to GABA
# [11] = Dissociation constant, pKa of the compound by diode array detector method; assay type: physicochemical
# Procedure, shortened: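 pKa was determined by titration in methanol cosolvent at 23–48%, with three titrations per compound. An in-line diode-array detector recorded UV-Vis spectra, and the titration was mapped against the spectra of the protonated and unprotonated species.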
smiles,measurement,setting,value
CCc1nc(N)ccc1C(=O)O,Ki,[1],2.1 µM
same,EC50,[2]; read-out: EC50,> 1000 µM
same,pEC50,[3],< 3
same,EC50,[4]; read-out: EC50,> 1000 µM
same,pEC50,[4]; tsa-201,< 3
Nc1cccc(CC(=O)O)n1,Ki,[1],> 100 µM
NCc1cc(=O)[nH]o1 [MUSCIMOL],Ki,[1],0.006 µM
O=C(O)C1=CCNCC1 [ISOGUVACINE],Ki,[1],0.055 µM
same,EC50,[2]; read-out: EC50,11 µM
same,EC50,[4]; read-out: EC50,39 µM
same,EC50,[5],4.5 µM
same,Rmax,[6],95%
same,EC50,[7],5.6 µM
same,Rmax,[8],91%
same,EC50,[9],0.78 µM
same,pEC50,[9],6.1
same,Rmax,tsA-201,101%
same,Rmax,[10],85%
Cc1cc(C(=O)O)cnc1N,Ki,[1],> 100 µM
NCc1cc(O)no1 [MUSCIMOL],Rmax,[6],99%
same,Rmax,[8],97%
same,EC50,[9],0.054 µM
same,pEC50,[9],7.27
same,Rmax,tsA-201,114%
same,Rmax,[10],98%
Nc1ncccc1C(=O)O,Ki,[1],> 100 µM
NC1=NCC(C(=O)O)CN1 (stereo not given),Ki,[1],0.54 µM
same,EC50,[2]; read-out: EC50,14 µM
same,EC50,[4]; read-out: EC50,8.1 µM
same,EC50,[4]; read-out: pEC50 (converted),1.58 µM
same,pKa,[11],12.7
same,EC50,[5],9.4 µM
same,Rmax,[6],91%
same,EC50,[7],19 µM
same,Rmax,[8],85%
same,EC50,[9],2.1 µM
same,pEC50,[9],5.68
same,Rmax,tsA-201,113%
same,Rmax,[10],55%
Cc1nc(N)ccc1C(=O)O,Ki,[1],1.4 µM
same,EC50,[3],Active
same,EC50,[4]; tsa-201,Active
CCc1cc(N)ncc1C(=O)O,Ki,[1],9.3 µM
same,EC50,[2]; read-out: EC50,> 1000 µM
same,pEC50,[3],< 3
same,EC50,[4]; read-out: EC50,> 1000 µM
same,pEC50,[4]; tsa-201,< 3
CNC1=NCC(C(=O)O)CC1 (stereo not given),Ki,[1],49 µM
same,pKi,[1],4.32
same,EC50,[2]; read-out: EC50,> 1000 µM
same,pEC50,[3],< 3
CCCCc1nc(N)ccc1C(=O)O,Ki,[1],7.1 µM
same,EC50,[2]; read-out: EC50,> 1000 µM
same,pEC50,[3],< 3
same,EC50,[4]; read-out: EC50,> 1000 µM
same,pEC50,[4]; tsa-201,< 3
Nc1ccc(C(=O)O)c(-c2ccccc2)n1,Ki,[1],> 100 µM
CCc1cc(C(=O)O)cnc1N,Ki,[1],> 100 µM
Nc1cc(-c2ccccc2)c(C(=O)O)cn1,Ki,[1],> 100 µM
Nc1cccc(C(=O)O)n1,Ki,[1],> 100 µM
Nc1ccc(C(=O)O)c(Cl)n1,Ki,[1],> 100 µM
CNc1ccc(C(=O)O)cn1,Ki,[1],> 100 µM
CCCCc1cc(N)ncc1C(=O)O,Ki,[1],24 µM
same,EC50,[2]; read-out: EC50,> 1000 µM
same,pEC50,[3],< 3
same,EC50,[4]; read-out: EC50,> 1000 µM
same,pEC50,[4]; tsa-201,< 3
Nc1ncc(C(=O)O)cc1I,Ki,[1],> 100 µM
O=C(O)c1cncnc1,Ki,[1],> 100 µM
same,pKa,[11],1.4
Nc1cc(CC(=O)O)ccn1,Ki,[1],73 µM
Nc1ccc(CC(=O)O)cn1,Ki,[1],90 µM
NC1=NCC(C(=O)O)CC1 (stereo not given),Ki,[1],0.044 µM
same,EC50,[2]; read-out: EC50,2.6 µM
same,EC50,[4]; read-out: EC50,2.3 µM
same,EC50,[4]; read-out: pEC50 (converted),1.23 µM
same,pKa,[11],12.4
same,EC50,[5],0.82 µM
same,Rmax,[6],101%
same,EC50,[7],1.1 µM
same,Rmax,[8],93%
same,EC50,[9],0.092 µM
same,pEC50,[9],7.04
same,Rmax,tsA-201,100%
same,Rmax,[10],64%
Nc1ncccc1CC(=O)O,Ki,[1],> 100 µM
Nc1ncc(C(=O)O)cn1,Ki,[1],> 100 µM
same,pKa,[11],1.9
Nc1ccc(C(=O)O)cn1,Ki,[1],4.4 µM
same,pKi,[1],5.39
same,EC50,[2]; read-out: EC50,> 300 µM
same,EC50,[2]; read-out: pEC50 (converted),> 316 µM
same,EC50,[4]; tsa-201,Active
same,pKa,[11],6.2
Nc1cc(C(=O)O)ccn1,Ki,[1],19 µM
